Data on 26 compounds can be found in ChEMBL document CHEMBL1131116, “Design and synthesis of new potent C2-symmetric HIV-1 protease inhibitors. Use of L-mannaric acid as a peptidomimetic scaffold” (J Med Chem, 1998).

SMILES strings stand for the structures. In brackets after ≈: the same amount, converted by molar mass.

The subject of test [1] is MT4. Description: In vitro anti-HIV activity in MT-4 cells by using an HIV cytopathic assay. Format: functional. To be noted: Homo sapiens, read-out: ED50 (the source's name). In short, it runs like this: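 HIV cytopathic assay in MT-4 cells, with cell protection quantified by the vital dye XTT. ED50 (µg/mL), the 50% inhibitory concentration, was calculated from the percent cytoprotection for each compound.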
(Protection from cytopathic effect is a common read-out in antiviral testing.)

Test [2] addresses T1, Human immunodeficiency virus type 1 protease (Human immunodeficiency virus 1, UniProt Q72874). Description: Inhibitory activity against purified HIV-1 protease expressed in Escherichia coli in sensitive fluorometric assay.
Test [3] deals with T1, Human immunodeficiency virus type 1 protease. Description: Inhibitory activity against purified HIV-1 protease in a standardized spectrophotometric assay expressed in E. uM. Put shortly:
(§1)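 Recombinant HIV-1 protease, cloned and heterologously expressed in E. coli, then purified. Inhibition was measured in a standardized spectrophotometric protease assay and reported as IC50 values.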

The target is the same in test [4]. As to the kind of experiment: inhibitory activity against purified HIV-1 protease in a standardized spectrophotometric assay expressed in E. coli; ni=no inhibition. Put shortly: as §1
For test [5] the target is unchanged. Description: inhibitory activity against purified HIV-1 protease in a standardized spectrophotometric assay expressed in E. coli; ni= no inhibition. In short, it runs like this:
as §1

Test [6] shares this target. Description: inhibitory activity against purified HIV-1 protease in a standardized spectrophotometric assay expressed in Escherichia coli.
The target is the same in test [7]. As to the kind of experiment: inhibitory activity against purified HIV-1 protease in a standardized spectrophotometric assay expressed in E. coli; ni = no inhibition. Put shortly:
as §1

Test [8] shares this target. As to the kind of experiment: inhibitory activity against purified HIV-1 protease in a standardized spectrophotometric assay expressed in E. inhibition. Put shortly:
as §1

For the compound `CNC(=O)[C@@H](NC(=O)[C@H](OCc1ccccc1)[C@H](O)[C@@H](O)[C@@H](OCc1ccccc1)C(=O)N[C@H](C(=O)NC)C(C)C)C(C)C`, the EC50 in test [1] was 0.9 µg/mL (≈ 1.46 µM). In test [2], this compound had a Ki of 0.4 nM. For the compound `Cc1c(O)cccc1NC(=O)[C@H](OCc1ccccc1)[C@H](O)[C@@H](O)[C@@H](OCc1ccccc1)C(=O)Nc1cccc(O)c1C`, in test [3], the IC50 result is “Not Active”. Take `O=C(NCc1ccccn1)[C@H](OCc1ccccc1)[C@H](O)[C@@H](O)[C@@H](OCc1ccccc1)C(=O)NCc1ccccn1`: in test [4], the IC50 result is “Not Active”. As to `CNC(=O)C(NC(=O)[C@H](OCc1ccccc1)[C@H](O)[C@@H](O)[C@@H](OCc1ccccc1)C(=O)NC(C(=O)NC)[C@@H](C)O)[C@H](C)O` (stereo partly drawn), the half-maximal inhibitory concentration (IC50) result in test [4] is on record as “Not Active”. The affinity in test [2], expressed as Ki, was 500 nM. Consider `O=C(NCCO)[C@H](OCc1ccccc1)[C@H](O)[C@@H](O)[C@@H](OCc1ccccc1)C(=O)NCCO`, for which the IC50 entry in test [4] is “Not Active”. As to `O=C(NCc1cncs1)[C@H](OCc1ccccc1)[C@H](O)[C@@H](O)[C@@H](OCc1ccccc1)C(=O)NCc1cncs1`, affinity in test [2] was put at a Ki of 7100 nM. That is a single-digit micromolar value. Regarding `CNC(=O)[C@H](Cc1ccccc1)NC(=O)[C@H](OCc1ccccc1)[C@H](O)[C@@H](O)[C@@H](OCc1ccccc1)C(=O)N[C@@H](Cc1ccccc1)C(=O)NC`, the IC50 result in test [4] is listed as “Not Active”. The compound also showed a Ki in test [2] of 140 nM. For `CNC(=O)C(NC(=O)[C@H](OCc1ccccc1)[C@H](O)[C@@H](O)[C@@H](OCc1ccccc1)C(=O)NC(C(=O)NC)c1cccc(F)c1)c1cccc(F)c1` (stereo partly drawn) the same measures were “Not Active” and 81 nM.

As to `COC(=O)[C@H](Cc1ccccc1)NC(=O)[C@H](OCc1ccccc1)[C@H](O)[C@@H](O)[C@@H](OCc1ccccc1)C(=O)N[C@@H](Cc1ccccc1)C(=O)OC`, in test [5], the IC50 entry is given as “Not Active”.

Turning to `O=C(NC1c2ccccc2CC1O)[C@H](OCc1ccccc1)[C@H](O)[C@@H](O)[C@@H](OCc1ccccc1)C(=O)N[C@H]1c2ccccc2C[C@H]1O` (single isomer, unassigned), in test [4], the IC50 result is on record as “Not Active”.

Consider `O=C(NCc1ccncc1)[C@H](OCc1ccccc1)[C@H](O)[C@@H](O)[C@@H](OCc1ccccc1)C(=O)NCc1ccncc1`, for which, in test [4], the IC50 entry is recorded as “Not Active”. Still for that read-out and setting: as for `CNC(=O)[C@@H](NC(=O)[C@H](OCc1ccccc1)[C@H](O)[C@@H](O)[C@@H](OCc1ccccc1)C(=O)N[C@H](C(=O)NC)c1ccccc1)c1ccccc1`, the entry is “Not Active”. With `CC(C)c1nc(CN(C)C(=O)N[C@H](C(=O)N[C@@H](Cc2ccccc2)C[C@H](O)[C@H](Cc2ccccc2)NC(=O)OCc2cncs2)C(C)C)cs1` [RITONAVIR], the EC50 in test [1] amounted to 0.05 µg/mL (≈ 0.0694 µM). Regarding `Cc1cc(O)ccc1NC(=O)[C@H](OCc1ccccc1)[C@H](O)[C@@H](O)[C@@H](OCc1ccccc1)C(=O)Nc1ccc(O)cc1C`, the IC50 entry in test [3] is “Not Active”. As to `CC[C@@H](C)C(NC(=O)[C@H](OCc1ccccc1)[C@H](O)[C@@H](O)[C@@H](OCc1ccccc1)C(=O)NC(C(=O)NC)[C@@H](C)CC)C(=O)NC` (stereo partly drawn), the EC50 in test [1] was 1 µg/mL (≈ 1.56 µM). The same compound gave a Ki in test [2] of 0.9 nM. Consider `CNC(=O)[C@H](Cc1ccc(O)cc1)NC(=O)[C@H](OCc1ccccc1)[C@H](O)[C@@H](O)[C@@H](OCc1ccccc1)C(=O)N[C@@H](Cc1ccc(O)cc1)C(=O)NC`, for which, in test [2], affinity was put at a Ki of 5000 nM. For the same compound, in test [5], the IC50 result is given as “Not Active”. Consider `COC(=O)[C@@H](NC(=O)[C@H](OCc1ccccc1)[C@H](O)[C@@H](O)[C@@H](OCc1ccccc1)C(=O)N[C@H](C(=O)OC)C(C)C)C(C)C`, for which, in test [6], the IC50 worked out at 5000 nM. As to `COC(=O)[C@H](CC(C)C)NC(=O)[C@H](OCc1ccccc1)[C@H](O)[C@@H](O)[C@@H](OCc1ccccc1)C(=O)N[C@@H](CC(C)C)C(=O)OC`, the IC50 entry in test [4] is “Not Active”. In test [2], `CNC(=O)[C@H](CCSC)NC(=O)[C@H](OCc1ccccc1)[C@H](O)[C@@H](O)[C@@H](OCc1ccccc1)C(=O)N[C@@H](CCSC)C(=O)NC` registered a Ki of 660 nM. In other words, the sub-micromolar range. On to `CC(C)[C@H](NC(=O)[C@H](OCc1ccccc1)[C@H](O)[C@@H](O)[C@@H](OCc1ccccc1)C(=O)N[C@H](C(=O)OCc1ccccc1)C(C)C)C(=O)OCc1ccccc1`, for which the IC50 result in test [7] was “Not Active”.

On to `CC(C)[C@@H](CO)NC(=O)[C@H](OCc1ccccc1)[C@H](O)[C@@H](O)[C@@H](OCc1ccccc1)C(=O)N[C@H](CO)C(C)C`, for which, in test [8], the IC50 entry is given as “Not Active”.

Turning to `CC(C)(C)NC(=O)[C@@H]1CN(Cc2cccnc2)CCN1C[C@@H](O)C[C@@H](Cc1ccccc1)C(=O)N[C@H]1c2ccccc2C[C@H]1O.O` [INDINAVIR], the EC50 in test [1] was found to be 0.04 µg/mL.

As for `O=C(N[C@@H]1c2ccccc2C[C@@H]1O)[C@H](OCc1ccccc1)[C@H](O)[C@@H](O)[C@@H](OCc1ccccc1)C(=O)N[C@H]1c2ccccc2C[C@H]1O`, in test [1], the EC50 turned out to be 0.06 µg/mL (≈ 0.0919 µM). In test [2], the Ki was determined as 0.2 nM. With `Cc1ccc(NC(=O)[C@H](OCc2ccccc2)[C@H](O)[C@@H](O)[C@@H](OCc2ccccc2)C(=O)Nc2ccc(C)cc2O)c(O)c1`, the half-maximal inhibitory concentration (IC50) entry in test [3] is reported as “Not Active”. Consider `O=C(NCc1cccnc1)[C@H](OCc1ccccc1)[C@H](O)[C@@H](O)[C@@H](OCc1ccccc1)C(=O)NCc1cccnc1`, for which the IC50 entry in test [4] is given as “Not Active”. For the compound `O=C(NCc1c(F)cccc1Cl)[C@H](OCc1ccccc1)[C@H](O)[C@@H](O)[C@@H](OCc1ccccc1)C(=O)NCc1c(F)cccc1Cl`, in test [2], the affinity, expressed as Ki, was 2000 nM.

For orientation: Ki means a dissociation constant, usually derived from enzyme kinetics or from competition with a known ligand. A high value points to lower affinity. What is called IC50 is the point on the concentration scale where inhibition reaches its midpoint. High values mean a need for much substance, low ones inhibition by little substance.
